Here are results for four compounds from ChEMBL document CHEMBL1221194, “Forward chemical genetic approach identifies new role for GAPDH in insulin signaling” (Nat Chem Biol, 2007).

Active and inactive are the calls of the source. The calls are words filed in the database; no cut-off is given here.

Assay [1] deals with Glyceraldehyde-3-phosphate dehydrogenase (Mus musculus) (UniProt P16858). The assay can be described thus: Inhibition of GAPDH in mouse 3T3-L1 cells assessed as 2-NBD-glucose uptake after 15 mins. The format is cell-based. A digest of the protocol: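 3T3-L1 preadipocytes grown overnight in DMEM with 10% heat-inactivated newborn calf serum, washed and held in PBS 5 min. Compound applied with 2-NBD-glucose ([…]) for 15 min at 37 °C. Cells washed, lysed in 0.1 M potassium phosphate pH 10 with 1% Triton X-100, DMSO added. Fluorescence read at ex 466/em 540 nm.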
Chain of Glyceraldehyde-3-phosphate dehydrogenase (Mus musculus) (P16858 whole entry): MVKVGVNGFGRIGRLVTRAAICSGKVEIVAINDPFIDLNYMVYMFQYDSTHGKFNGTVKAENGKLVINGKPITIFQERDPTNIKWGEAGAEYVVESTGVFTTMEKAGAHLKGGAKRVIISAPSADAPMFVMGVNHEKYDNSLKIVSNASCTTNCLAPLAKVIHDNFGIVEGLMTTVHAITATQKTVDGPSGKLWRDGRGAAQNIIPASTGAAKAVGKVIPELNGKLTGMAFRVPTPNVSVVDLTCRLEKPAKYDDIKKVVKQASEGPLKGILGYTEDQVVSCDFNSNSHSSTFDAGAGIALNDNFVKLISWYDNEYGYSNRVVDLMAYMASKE

In assay [2] the target is Glyceraldehyde-3-phosphate dehydrogenase (Oryctolagus cuniculus) (UniProt P46406). Kind of assay: Inhibition of rabbit GAPDH glycolytic activity at > 50 uM.
Chain of Glyceraldehyde-3-phosphate dehydrogenase (Oryctolagus cuniculus) (P46406 whole entry, looked up): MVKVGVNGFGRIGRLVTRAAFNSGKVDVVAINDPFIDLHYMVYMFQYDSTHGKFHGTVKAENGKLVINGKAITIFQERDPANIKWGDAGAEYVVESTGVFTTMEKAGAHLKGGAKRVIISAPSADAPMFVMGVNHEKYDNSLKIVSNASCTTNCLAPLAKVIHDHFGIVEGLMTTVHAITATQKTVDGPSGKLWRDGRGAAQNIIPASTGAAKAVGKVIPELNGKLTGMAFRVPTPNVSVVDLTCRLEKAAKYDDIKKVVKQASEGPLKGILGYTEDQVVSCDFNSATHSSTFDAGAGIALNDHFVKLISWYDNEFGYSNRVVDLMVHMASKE
The target is the same in assay [3]. The assay can be described thus: Induction of rabbit GAPDH tetramer segregation into monomers at 10 uM after 30 mins by SDS-PAGE. In short, it runs like this: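 Purified rabbit muscle GAPDH was incubated with compound at 0.4, 2 or 10 µM for 30 min at 4 °C. Samples were then chemically cross-linked, resolved by SDS-PAGE and silver-stained. Tetramer and monomer bands were compared.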

Assay [4] has as its target Glyceraldehyde-3-phosphate dehydrogenase (Mus musculus) (UniProt P16858). The assay can be described thus: Inhibition of GAPDH in mouse 3T3L1 lysate assessed as inhibition of conversion of Ptdlns(3, 4, 5)P3 to PIP2 by fluorescent phosphoinositide TLC. A digest of the protocol: (§1)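 3T3-L1 preadipocyte lysate (5 µl) in 50 mM ammonium carbonate pH 8.0 with 2 mM DTT. Compound present, reaction started with C6-NBD6-PtdIns(3,4,5)P3 or PtdIns(4,5)P2, run 2 h at 25 °C. Products resolved by TLC on oxalate-treated silica. Hydrolyzed spot quantified as fraction of total fluorescence; s.d. from two independent experiments.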

Assay [5] deals with 3T3-L1. Kind of assay: Inhibition of conversion of Ptdlns(3, 4, 5)P3 to PIP2 in GAPDH depleted mouse 3T3L1 lysate by fluorescent phosphoinositide TLC. It counts as functional. In short, it runs like this:
(§2)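 3T3-L1 lysate immunodepleted of GAPDH, run in 25 µl ammonium carbonate/DTT buffer pH 8.0 with fluorescent PtdIns(3,4,5)P3 or PtdIns(4,5)P2 substrate. Run with or without exogenous GAPDH ([…]), compound tested in the presence of GAPDH, 2 h at 25 °C. Sampled every 20 min and resolved by TLC. Hydrolyzed/total spot fluorescence; two independent experiments.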

The target of assay [6] is Glyceraldehyde-3-phosphate dehydrogenase (Mus musculus) (UniProt P16858). The assay can be described thus: Inhibition of GAPDH in mouse 3T3L1 […] assessed as increase in Ptdlns(4, 5)P2 level by immunofluorescence method. In short, it runs like this: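 Whole 3T3-L1 cells given compound in PBS for 1 min, DMSO as control, then fixed in 4% formaldehyde. Stained with antibody to PtdIns(4,5)P2 and imaged by fluorescence microscopy (ex 488/em 510 nm). Intensity normalized to DMSO control; s.d. from 15 images over three independent experiments.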

Assay [7] has as its system Caenorhabditis elegans. The assay can be described thus: inhibition of GAPDH in Caenorhabditis elegans e1370 daf-2 mutant assessed as inhibition of dauer formation. In short, it runs like this:
(§3)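 C. elegans daf-2 (e1370) kept in M9 buffer with 2% E. coli OP50 culture and compound ([…]), 4 d at 25 °C. Young adult-size animals counted in solution.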

Assay [8] relates to Caenorhabditis elegans. Kind of assay: inhibition of GAPDH in Caenorhabditis elegans e1370 daf-2 mutant assessed as inhibition of dauer formation relative to control. A digest of the protocol: as §3
The target in assay [9] is Glyceraldehyde-3-phosphate dehydrogenase (Oryctolagus cuniculus, UniProt P46406). Kind of assay: Inhibition of rabbit GAPDH glycolytic activity. A digest of the protocol: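 Enzyme source was purified GAPDH from rabbit muscle, assayed in vitro for its glycolytic enzymatic activity. IC50 was reported as the half-maximal inhibitory concentration.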
Chain of Glyceraldehyde-3-phosphate dehydrogenase (Oryctolagus cuniculus, UniProt P46406) (P46406 whole entry): as the sequence (P46406 whole entry, looked up) above
Assay [10] deals with Glyceraldehyde-3-phosphate dehydrogenase (Mus musculus) (UniProt P16858). Kind of assay: Induction of GAPDH tetramer segregation into monomers in mouse 3T3L1 lysate at […] after 3 hrs by immunoprecipitation method.
Assay [11] in a line: Activation of PI3K assessed as tyrosine phosphorylation of p85 subunit.
Assay [12] has as its target Glyceraldehyde-3-phosphate dehydrogenase (Mus musculus) (UniProt P16858). The assay can be described thus: Inhibition of GAPDH in mouse 3T3L1 lysate assessed as inhibition of conversion of Ptdlns(4, 5)P2 to PIP by fluorescent phosphoinositide TLC. A digest of the protocol: as §1
In assay [13] the test system is 3T3-L1. The assay can be described thus: Inhibition of conversion of Ptdlns(4, 5)P2 to PIP in GAPDH depleted mouse 3T3L1 lysate by fluorescent phosphoinositide TLC. It counts as functional. In short, it runs like this: as §2
Assay [14] addresses Glyceraldehyde-3-phosphate dehydrogenase (Homo sapiens, UniProt P04406). The assay can be described thus: Inhibition of GAPDH. A digest of the protocol:
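Purified rabbit muscle GAPDH was tested in vitro for its glycolytic enzymatic activity. The read-out was the half-maximal inhibitory concentration.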

Chain of Glyceraldehyde-3-phosphate dehydrogenase (Homo sapiens, UniProt P04406) (P04406 whole entry): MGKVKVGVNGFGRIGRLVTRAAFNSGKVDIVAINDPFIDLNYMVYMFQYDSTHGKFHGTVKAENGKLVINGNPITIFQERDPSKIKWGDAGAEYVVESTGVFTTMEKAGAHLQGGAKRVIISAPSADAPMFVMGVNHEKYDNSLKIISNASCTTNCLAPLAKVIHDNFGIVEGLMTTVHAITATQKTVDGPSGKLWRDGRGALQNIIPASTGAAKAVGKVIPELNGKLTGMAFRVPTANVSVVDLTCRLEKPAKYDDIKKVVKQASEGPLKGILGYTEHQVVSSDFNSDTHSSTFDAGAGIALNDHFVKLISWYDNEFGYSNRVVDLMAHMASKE

In the case of `CCCCNc1nc(NCCOCCOCCNC(=O)c2ccccc2)nc(NCc2ccccn2)n1`, the inhibition result in [1], in assay [2], in assay [4], in [5], in assay [6] and in assay [7] was “inactive” in each case. In addition, in assay [3], the result was inactive.

Consider `O=C(NCCOCCOCCNc1nc(NCCc2ccc(O)c(O)c2)nc(Nc2ccccc2)n1)c1ccccc1`, for which the inhibition is 18% in assay [8] and “Dose-dependent effect” in assay [1]. Also, in assay [9], the IC50 was 15 µM. Also, the outcome in assay [3] and in assay [10] was Active. Further, in [11], the result was inactive. Further, the inhibition result in assay [4], in assay [5], in [12] and in assay [6] was “Active” each time. In [13], the inhibition entry is “inactive”.

As to `NCCc1cc(O)c(O)cc1O` [OXIDOPAMINE], the inhibition result in [1] was “inactive”. The same compound registered an IC50 in assay [14] of 8 µM. Moreover, the outcome in assay [3] was inactive.

As to `C#CCN(C)[C@H](C)Cc1ccccc1`, the outcome in assay [3] was inactive.

A word on the inhibition: it is how much of the control response was suppressed. A word on the IC50: it is the concentration at which inhibition is half-maximal.
